According to ChEMBL document CHEMBL4732211, “Multifunctional agents based on benzoxazolone as promising therapeutic drugs for diabetic nephropathy” (Eur J Med Chem, 2021):
Calls of active or inactive are those of the source. The rule behind the calls is not given here.

Legend:
Mus musculus [1] = assay: Reno-protective activity in STZ-induced Kunming mouse model of diabetes assessed as urinary total protein excretion at 160 mg/kg, po administered daily via gavage for 8 weeks and measured at week 8 relative to control; assay type: functional
Mus musculus [2] = assay: Antidiabetic activity in STZ-induced Kunming mouse model of diabetes assessed as reduction in blood glucose level at 160 mg/kg, po administered daily via gavage for 8 weeks and measured at week 2; assay type: functional; conditions: 336 h, time 2 weeks
Mus musculus [3] = assay: Antidiabetic activity in STZ-induced Kunming mouse model of diabetes assessed as reduction in blood glucose level at 80 mg/kg, po administered daily via gavage for 8 weeks and measured at week 6; assay type: functional; conditions: 1008 h, time 6 weeks
Mus musculus [4] = assay: Antioxidant activity in STZ-induced diabetic Kunming mouse assessed as reduction in liver MDA level at 80 mg/kg, po administered daily via gavage for 8 weeks and measured at 6 hrs post-final drug dose relative to normal group; assay type: functional; conditions: 1344 h
Mus musculus [5] = assay: Reno-protective activity in STZ-induced Kunming mouse model of diabetes assessed as normal kidney structure at 80 mg/kg, po administered QD via gavage for 4 weeks by H and E staining based histological analysis; assay type: functional, organism-based
[6] = Inhibition of polyol pathway in STZ-induced Kunming mouse model of diabetes assessed as decrease in sorbitol level in kidney cortex at 160 mg/kg, po administered daily via gavage for 8 weeks and measured at 6 hrs post-final drug dose by fluorospectrophotometric analysis; assay type: functional; conditions: 1344 h
[7] = target: Aldo-keto reductase family 1 member B1 (Rattus norvegicus) (UniProt P07943); assay: Noncompetitive inhibition of Wistar rat lens ALR2 at 0.025 mM using varying level of D,L-glyeraldehyde as substrate in presence of NADPH by double reciprocal plot analysis; assay type: tissue-based
Outline: (§1)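 Rat ALR2 kinetics run under the assay conditions with inhibitor at 10 and 5 nM. Either D,L-glyceraldehyde varied (7.5-0.94 mM) with cofactor 0.025 mM, or NADPH varied (25-3.125) with glyceraldehyde 2.5 mM. Mode assigned from double-reciprocal plots.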

Mus musculus [8] = assay: Reno-protective activity in STZ-induced Kunming mouse model of diabetes assessed as reduction in urinary total protein excretion at 80 mg/kg, po administered QD via gavage for 4 weeks and measured at week 2 to 4; assay type: functional, organism-based; conditions: time 2-4 weeks
Mus musculus [9] = assay: Antioxidant activity in STZ-induced diabetic Kunming mouse assessed as reduction in liver MDA level at 80 mg/kg, po administered daily via gavage for 8 weeks and measured at 6 hrs post-final drug dose relative to STZ-treated group; assay type: functional; conditions: 1344 h
[10] = target: Aldo-keto reductase family 1 member B1 (Rattus norvegicus) (UniProt P07943); assay: Uncompetitive inhibition of Wistar rat lens ALR2 at 2.5 mM using D,L-glyeraldehyde as substrate in presence of varying levels of NADPH by double reciprocal plot analysis; assay type: tissue-based; outline: as §1
[11] = target: Aldo-keto reductase family 1 member B1 (Rattus norvegicus) (UniProt P07943); assay: Potency index, ratio of IC50 of epalrestat to IC50 of compound for inhibition of Wistar rat lens ALR2 using D,L-glyceraldehyde and NADPH as substrate preincubated for 10 mins followed by substrate addition and measured for 4 mins by spectrophotometric analysis; assay type: tissue-based; conditions: time 14.0 min
Outline: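 Aldose reductases (ALR2, ALR1) prepared from Wistar rats (200-250 g). NADPH loss followed at 340 nm for 4 min after substrate start, following 10 min preincubation. ALR2: pH 6.2 phosphate, 30 °C, NADPH 0.10 mM, D,L-glyceraldehyde 10 mM. ALR1: pH 7.2, 37 °C, NADPH 0.12 mM, D-glucuronate 20 mM. 0.5% DMSO; non-enzymatic rate subtracted. IC50 from log dose-response with ≥3 concentrations (20-80% inhibition), triplicate.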

Mus musculus [12] = assay: Antioxidant activity in STZ-induced diabetic Kunming mouse assessed as increase in GSH level in kidney at 160 mg/kg, po administered daily via gavage for 8 weeks and measured at 6 hrs post-final drug dose by microplate reader analysis; assay type: functional
Mus musculus [13] = assay: Antidiabetic activity in STZ-induced Kunming mouse model of diabetes assessed as reduction in blood glucose level at 160 mg/kg, po administered daily via gavage for 8 weeks and measured at week 4; assay type: functional; conditions: 672 h, time 4 weeks
Mus musculus [14] = assay: Reno-protective activity in STZ-induced Kunming mouse model of diabetes assessed as reduction in albumin to creatinine ratio at 80 mg/kg, po administered QD via gavage for 4 weeks; assay type: functional; conditions: 672 h
Mus musculus [15] = assay: Antidiabetic activity in STZ-induced Kunming mouse model of diabetes assessed as reduction in blood glucose level at 160 mg/kg, po administered daily via gavage for 8 weeks and measured at week 6; assay type: functional; conditions: 1008 h, time 6 weeks
Mus musculus [16] = assay: Antioxidant activity in STZ-induced diabetic Kunming mouse assessed as increase in GSH level in kidney at 80 mg/kg, po administered daily via gavage for 8 weeks and measured at 6 hrs post-final drug dose by microplate reader analysis; assay type: functional
Mus musculus [17] = assay: Antidiabetic activity in STZ-induced Kunming mouse model of diabetes assessed as reduction in blood glucose level at 80 mg/kg, po administered QD via gavage for 4 weeks and measured at week 2 to 4; assay type: functional, organism-based; conditions: time 2-4 weeks
[18] = Inhibition of polyol pathway in STZ-induced Kunming mouse model of diabetes assessed as decrease in sorbitol level in kidney cortex at 80 mg/kg, po administered daily via gavage for 8 weeks and measured at 6 hrs post-final drug dose by fluorospectrophotometric analysis; assay type: functional; conditions: 1344 h
Mus musculus [19] = assay: Antioxidant activity in STZ-induced diabetic Kunming mouse assessed as reduction in liver MDA level at 80 mg/kg, po administered QD via gavage for 4 weeks and measured at 6 hrs post-final drug dose relative to STZ-treated group; assay type: functional; conditions: 672 h
Mus musculus [20] = assay: Reno-protective activity in STZ-induced Kunming mouse model of diabetes assessed as urinary total protein excretion at 160 mg/kg, po administered daily via gavage for 8 weeks and measured at week 4 relative to control; assay type: functional; conditions: time 4 weeks
Mus musculus [21] = assay: Reno-protective activity in STZ-induced Kunming mouse model of diabetes assessed as reduction in albumin to creatinine ratio at 80 mg/kg, po administered daily via gavage for 8 weeks; assay type: functional; conditions: 1344 h
Mus musculus [22] = assay: Antidiabetic activity in STZ-induced Kunming mouse model of diabetes assessed as improvement in glucose tolerance at 80 mg/kg, po QD administered via gavage and measured for 120 mins by intraperitoneal GTT

Q: Which results are given for `COc1cc(/C=C/c2cccc3c2oc(=O)n3CC(=O)O)ccc1O`?
A: Activity (Mus musculus [1]): 58%; inhibition in vivo at 160 mg/kg (Mus musculus [2]): 35%; inhibition in vivo at 80 mg/kg (Mus musculus [3]): 19%; inhibition in vivo at 80 mg/kg (Mus musculus [4]): 16%; Activity (Mus musculus [5]): Active; inhibition in vivo at 160 mg/kg [6]: 18%; inhibition [7]: Active; Activity (Mus musculus [8]): Active; inhibition in vivo at 80 mg/kg (Mus musculus [9]): 67%; inhibition [10]: Active; Ratio IC50 [11]: 15; Activity (Mus musculus [12]): 210%; inhibition in vivo at 160 mg/kg (Mus musculus [13]): 23%; inhibition in vivo at 80 mg/kg (Mus musculus [14]): 57%; inhibition in vivo at 160 mg/kg (Mus musculus [15]): 19%; Activity (Mus musculus [16]): 170%; Activity (Mus musculus [17]): Active; inhibition in vivo at 80 mg/kg [18]: 19%; inhibition in vivo at 80 mg/kg (Mus musculus [19]): 54%; Activity (Mus musculus [20]): 93%; inhibition in vivo at 80 mg/kg (Mus musculus [21]): 67%; Activity (Mus musculus [22]): Active
